Screens from PubChem BioAssay.
Compounds with a hit are over-represented: about 1.5% of the library has one in this group of screens.
Apaf1 inhib: inhibitors of human Apaf-1 apoptosome, primary screen, biochemical, DEVD-Rh110 fluorescence, uHTS; 0.71% of 330,000 active; Apoptotic protease-activating factor 1 (Homo sapiens), O14727; inhibition, % at 20 µM; reconstituted apoptosome caspase-3 activity; active means inhibition of at least 40% at 20 µM
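Material: cell-free apoptosome with Apaf-1, procaspase-3 and caspase-9; Buffer or medium: Hepes pH 7.5 with detergent and BSA; Reagent: cytochrome c trigger plus (Z-DEVD)2-Rh110 caspase-3 substrate; Times: compound with Apaf-1, dATP, procaspase-3 30 min, then 50 min reaction, room temperature; Technique: Rh110 fluorescence intensity.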
UBC13 inh: UBC13 polyubiquitin chain formation inhibitors, primary screen, biochemical, TR-FRET, uHTS; Ubiquitin-conjugating enzyme E2 N (Homo sapiens), P61088; inhibition, % at 20 µM; 0.47% of 330,000 active; AID 485273, 2010; in the data active means inhibition above about 45%, passing the limit was not always enough; inconclusive means no clear call, values can overlap the other calls
PREPL inh: PREPL enzyme inhibitors, primary screen, biochemical, fluorescence polarization; recombinant PREPL, fluorescence polarization activity-based probe; inhibition, % at 5.96 µM; 0.68% of 320,000 active; AID 2751, 2010; in the data active means inhibition above about 43%
Target sequence (Q4J6C6 whole entry, looked up): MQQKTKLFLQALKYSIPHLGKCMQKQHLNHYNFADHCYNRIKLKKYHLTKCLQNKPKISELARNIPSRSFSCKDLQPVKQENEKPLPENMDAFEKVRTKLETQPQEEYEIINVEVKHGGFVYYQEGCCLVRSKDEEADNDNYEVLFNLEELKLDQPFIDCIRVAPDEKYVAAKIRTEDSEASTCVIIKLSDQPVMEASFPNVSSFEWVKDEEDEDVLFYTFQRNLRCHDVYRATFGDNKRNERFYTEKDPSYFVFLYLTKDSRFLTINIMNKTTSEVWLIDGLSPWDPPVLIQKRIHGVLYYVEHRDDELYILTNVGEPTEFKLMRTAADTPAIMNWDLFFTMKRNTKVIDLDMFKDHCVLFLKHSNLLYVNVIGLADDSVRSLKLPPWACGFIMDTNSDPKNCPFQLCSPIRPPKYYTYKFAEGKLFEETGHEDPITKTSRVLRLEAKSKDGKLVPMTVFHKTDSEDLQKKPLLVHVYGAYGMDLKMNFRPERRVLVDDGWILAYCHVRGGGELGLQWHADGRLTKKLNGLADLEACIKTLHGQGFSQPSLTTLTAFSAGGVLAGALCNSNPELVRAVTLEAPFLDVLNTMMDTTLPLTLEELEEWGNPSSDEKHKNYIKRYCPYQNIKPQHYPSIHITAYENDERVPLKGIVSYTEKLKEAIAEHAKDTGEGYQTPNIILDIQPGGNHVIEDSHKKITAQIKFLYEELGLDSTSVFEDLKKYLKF
UCH37 inh: inhibitors of human UCH37 deubiquitinase, primary screen, biochemical, Ub-AMC cleavage, fluorescence | purified proteasome/UCH37 | inhibition, % (no concentration beside the values) | 0.33% of 330,000 active | AID 588478, 2011;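 active means mean inhibition over replicate wells above about 20%, limit read from the data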
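system = Proteasome-associated human UCH37 deubiquitinase | amount = 0.15 nM proteasome as dispensed | medium = pH 7.4 Tris-HCl (50 mM) with ovalbumin, ATP-MgCl2, DTT | incubation = 30 min preincubation with enzyme, 25 min cleavage at room temperature | detection = AMC fluorescence 355/460 nm | read-out basis = percent inhibition | controls = no-proteasome and no-compound wells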
Casp3 counter: CASP3 inhibitor validation, counterassay for project on UBE2N polyubiquitination blockers, biochemical, one dose. shares compounds with UBC13 inh. Recombinant caspase-3, Caspase-Glo 3/7 luminescence, 60 min. inhibition, % at 20 µM. 4% of 1,400 active;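 active means mean inhibition across replicates above about 26%, limit read from the data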
UBC13 confirm: UBC13 polyubiquitination inhibitors, single-point retest, confirmation, biochemical, TR-FRET, single concentration; shares compounds with UBC13 inh; inhibition, % at 10 µM; 68% of 1,400 active; AID 488859, 2010; in the data active means inhibition above about 45%; inconclusive means no clear call, values can overlap the other calls
Large screens that a line does not name were inactive (follow-up assays come after a bar, where shown).

CCN1CCN(C(=O)c2cc(-c3ccco3)nc3ccccc23)CC1	UBC13 inh 52 | Casp3 counter inactive | UBC13 confirm inactive
NC(=O)NN=C1CCS(=O)(=O)c2ccc(F)cc21	none (no result: Apaf1 inhib, UBC13 inh, PREPL inh)
CCOC(=O)NN=C(C)c1ccc(Br)cc1	none (no result: Apaf1 inhib, UBC13 inh, PREPL inh)
CC(C)(C)c1ccc(-c2nc3c(C#N)c(-c4ccc5c(c4)OCO5)ccn3n2)cc1	UBC13 inh 47.6 | Casp3 counter inactive | UBC13 confirm inconclusive
CCCCOc1ccc(-c2cnc3ccccc3n2)cc1	UBC13 inh 53.7 | Casp3 counter 92.9 | UBC13 confirm inconclusive
Cc1cccc(NC(=O)c2ccc(S(=O)(=O)N3CCOCC3)cc2)c1C	none
COc1cc2c3nnc(-c4ccccc4)c-3cn(Cc3ccc(F)cc3)c2cc1OC	none
CC1CCCC(C)N1C(=O)COc1ccc(C(=O)NN=Cc2ccc(C(=O)O)cc2)cc1 (stereo not drawn)	none (no result: Apaf1 inhib, UBC13 inh, PREPL inh)
Cc1cc(Nc2ccc(Cl)cc2)nc(NCc2ccccc2)n1	UBC13 inh 71.7 | Casp3 counter inactive | UBC13 confirm 84.0
COc1ccc(CCNC(=O)Cn2c(=O)n(-c3ccc(C)c(F)c3)c(=O)c3sccc32)cc1OC	UBC13 inh 49 | Casp3 counter inactive | UBC13 confirm 46
CCN1C(=O)c2cccc3c(NC(=O)c4ccc(S(=O)(=O)N(C)C)cc4)ccc1c23	UBC13 inh 62.5 | Casp3 counter inactive | UBC13 confirm 76.4
COc1ccc(-c2csc(/C(C#N)=C\c3ccc(OC)c([N+](=O)[O-])c3)n2)cc1	none
CCC(=O)Nc1ccc(N2CCN(C(=O)c3cccs3)CC2)cc1	none
CCCCNC(=S)N=Nc1c(O)[nH]c2ccccc12	UBC13 inh 85 | Casp3 counter inactive | UBC13 confirm 102
C#CCOCCOCCOCCNc1nc(N2CCN(C(=O)CCCCCCCCCCNC(=O)Cn3cc(CCCCCN)nn3)CC2)nc(N2CCN(C(=O)CCCCCCCCCCNC(=O)[C@@H](CCSC)n3cc(CCO)nn3)CC2)n1	Apaf1 inhib 72, UBC13 inh 119 (no result: UCH37 inh) | Casp3 counter inactive | UBC13 confirm 125
O=[N+]([O-])c1cccc(-c2cc3cccc[n+]3cc2-c2cccc([N+](=O)[O-])c2)c1	none
COc1ccc(C=NNC(=O)CNC(=O)/C=C/c2ccccc2OC)cc1	none (no result: Apaf1 inhib, UBC13 inh, PREPL inh)
COc1ccc(C(CNC(=O)c2ccc(-c3nc4ccccc4s3)o2)N2CCCC2)cc1 (stereo not drawn)	UBC13 inh 61 | Casp3 counter inactive | UBC13 confirm 53
Cc1ccc(C(C(=O)NC(C)(C)C)N(Cc2ccccc2)C(=O)c2snc(C(N)=O)c2N)o1 (stereo not drawn)	UBC13 inh 71 | Casp3 counter inactive | UBC13 confirm 66
COc1cc(C(=O)Nc2nc3ccc(S(C)(=O)=O)cc3s2)cc(OC)c1C	UBC13 inh 47 | Casp3 counter inactive | UBC13 confirm inactive
Cc1ccc(N2CN=c3sc(=Cc4cccnc4)c(=O)n3C2)cc1	none (no result: Apaf1 inhib, UBC13 inh, PREPL inh)
Cc1c(C)n(Cc2ccccc2)c2ncnc(NCCO)c12	none
COc1ccc(C=NNc2nc(N3CCCC3)nc(N3CCCC3)n2)c(OC)c1OC	none (no result: Apaf1 inhib, UBC13 inh, PREPL inh)
Cc1cc(Nc2ccccc2)nc(NCc2ccccc2)n1	UBC13 inh 45.7 | Casp3 counter inactive | UBC13 confirm 49.6
CCC[C@@H](CN[C@@H](CNC)[C@H](C)CC)NCC1CCC(C(C)(C)C)CC1 (stereo partly drawn)	UBC13 inh 63.4 | Casp3 counter inactive | UBC13 confirm 60.6
COc1cc(C=NNC(=O)c2cc(O)cc(O)c2)ccc1OC(=O)c1ccccc1	none (no result: Apaf1 inhib, UBC13 inh, PREPL inh)
CN(CCNC(=O)c1ccc(C=NO)nc1)Cc1ccccc1	none (no result: Apaf1 inhib, UBC13 inh, PREPL inh)
COc1ccc(C=NNC(=O)c2cccc([N+](=O)[O-])c2)cc1OC(=O)c1ccc(C)cc1	none (no result: Apaf1 inhib, UBC13 inh, PREPL inh)
CCCCNc1cc(C)nc(NCc2ccccc2)n1	UBC13 inh 48.5 | Casp3 counter inactive | UBC13 confirm 55.9
O=C(CCNC(=O)c1ccccc1Cl)Nc1nc2ccccc2s1	UBC13 inh 79.6 | Casp3 counter inactive | UBC13 confirm 100.8
Cc1ccc(OCCCC(=O)Nc2ccc(S(=O)(=O)N3CCOCC3)cc2)cc1	UBC13 inh 56.0 | Casp3 counter inactive | UBC13 confirm inactive
CCOc1ccc(NC(=S)N=Nc2c(O)[nH]c3ccccc23)cc1	UBC13 inh 61 | Casp3 counter inactive | UBC13 confirm 77
O=C1c2ccccc2-c2onc3ccc(Oc4ccccc4)c1c23	none
Cc1ccc(CN2CCSc3ccc(C(=O)NC4CCN(Cc5ccccc5)CC4)cc32)cc1	UBC13 inh 62.1 | Casp3 counter inactive | UBC13 confirm inconclusive
CCc1n[nH]c(=S)n1N=Cc1ccc(N(C)c2ccccc2)cc1	none (no result: Apaf1 inhib, UBC13 inh, PREPL inh)
Cc1cc(C=NNc2ccc([N+](=O)[O-])cn2)c(C)n1-c1cccc(C(=O)O)c1	none (no result: Apaf1 inhib, UBC13 inh, PREPL inh)
CC1CC(C)CN(CCCNC(=O)C2CCN(c3ncnc4c3sc3cccc(F)c34)CC2)C1 (stereo not drawn)	UBC13 inh 48 | Casp3 counter inactive | UBC13 confirm 54
CC(=NNC(=O)CNC(=O)Cc1ccccc1)c1ccco1	none (no result: Apaf1 inhib, UBC13 inh, PREPL inh)
Oc1ccc(C[C@@H]2CNCCN2CCCCC2CCCCC2)cc1	UBC13 inh 59 | Casp3 counter inactive | UBC13 confirm 48
O=C(Nc1ccc(C(=O)NCCCN2CCN(c3ccc(F)cc3)CC2)cc1)C1=CSCCO1	UBC13 inh 65.2 (no result: UCH37 inh) | Casp3 counter inactive | UBC13 confirm 97.2
O=C(NC1CCCC1)c1ccc2c(c1)N(Cc1ccccc1)CCS2	none
Oc1ccc(-c2cnc3ccccc3n2)cc1	none
Cc1cc(-c2nnc(SCC(=O)Nc3nc(-c4ccc(Cl)cc4)cs3)o2)no1	UBC13 inh 49.3 | Casp3 counter inactive | UBC13 confirm inactive
CCCN(CCC)CCNC(=O)c1cc2c(=O)n(CC)c3ccccc3c2s1	UBC13 inh 73.0 | Casp3 counter inactive | UBC13 confirm 74.0
Cc1ccc2[nH]c(O)c(N=NC(N)=S)c2c1	UBC13 inh 79 | Casp3 counter inactive | UBC13 confirm 96
c1ccc(C2(CN3CCNC[C@@H]3CC3CCCCC3)CC2)cc1	none
